# Laboratory results as given in PubChem BioAssay.
# Activity calls are given as the source filed them.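 How the source made its calls, unless noted: active means compounds giving at least 50% inhibition in the cell-based MKP-3 phosphatase rescue imaging test; inactive means the rest.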
# What was measured:
# [1] = inhibitors of TNFa-induced NFkB p65 translocation, primary screen, imaging, HUVEC, MLSMR starter and 10KST1 sets (AID 438;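 active means inhibition above 20% together with a positive visual image hit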;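 further: compound added about 3h40 before a 20 min TNFalpha stimulation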;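 on inhibition: signal is the nuclear over cytoplasmic p65 intensity ratio per well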); settings: HUVEC TNFa-induced p65 nuclear translocation; cell count: measured here: nuclei count (cytotoxicity indicator), at 2.08 µM; inhibition: at 2 µM, stronger effect = higher value, 0% TNFa-plus-vehicle, 100% no-TNFa wells
# [2] = inhibitors of E-selectin induction by TNFa, primary screen, imaging, HUVEC, immunofluorescence, MLSMR starter and 10KST1 sets (AID 487;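 active means visually confirmed hit in the image check and inhibition above 20%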;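 on inhibition: signal is fraction of cell area covered by stained E-selectin grains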;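 on nuclei count: 100% = median nuclei count of all wells on the same plate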); settings: HUVEC TNFalpha-induced E-selectin immunofluorescence imaging, at 2 µM; inhibition: stronger effect = higher value; nuclei count: measured here: cell number, toxicity
# [3] = DUSP6 inhibitors restoring Erk phosphorylation by chemical complementation, primary imaging in DUSP6-transfected HeLa (AID 609); settings: HeLa MKP-3 transfected, phospho-Erk imaging KS statistic, at 10 µM, cells stimulated with TPA for 15 min;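 on inhibition: phospho-Erk level distribution per well compared with pooled transfected vehicle control wells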
# [4] = target: Dual specificity protein phosphatase 6 (Homo sapiens) (UniProt Q16828); test: as above; settings: HeLa MKP-3 transfected, phospho-Erk imaging KS statistic; at 10 µM; stronger effect = higher value; cells stimulated with TPA for 15 min
# Sequence of Dual specificity protein phosphatase 6 (Homo sapiens) (Q16828 whole entry, looked up): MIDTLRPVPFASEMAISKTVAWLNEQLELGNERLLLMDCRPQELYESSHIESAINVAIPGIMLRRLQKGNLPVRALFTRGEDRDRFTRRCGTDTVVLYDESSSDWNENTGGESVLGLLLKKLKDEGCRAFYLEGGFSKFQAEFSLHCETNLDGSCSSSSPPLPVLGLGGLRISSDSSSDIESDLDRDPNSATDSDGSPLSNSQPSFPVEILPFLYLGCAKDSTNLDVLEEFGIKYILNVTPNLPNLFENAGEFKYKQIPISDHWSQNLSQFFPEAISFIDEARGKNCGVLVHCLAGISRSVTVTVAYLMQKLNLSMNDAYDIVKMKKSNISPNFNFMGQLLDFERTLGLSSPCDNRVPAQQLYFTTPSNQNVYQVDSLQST
# [5] = target: Voltage-gated potassium channel subunit beta-2 (Rattus norvegicus) (UniProt P62483); test: KvBeta enzyme negative modulators, primary screen, biochemical, NADPH fluorescence (AID 622;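 active means fluorescence slope higher than the sample average by over 3 SD, cut at about -0.22 in these data, passing the limit was not always enough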;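 further: slope of raw intensity against log time taken from 70 to 1610 s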); settings: recombinant KvBeta, 4-cyanobenzaldehyde reduction, at 10 µM, stronger effect = higher value
# Sequence of Voltage-gated potassium channel subunit beta-2 (Rattus norvegicus) (P62483 whole entry, looked up): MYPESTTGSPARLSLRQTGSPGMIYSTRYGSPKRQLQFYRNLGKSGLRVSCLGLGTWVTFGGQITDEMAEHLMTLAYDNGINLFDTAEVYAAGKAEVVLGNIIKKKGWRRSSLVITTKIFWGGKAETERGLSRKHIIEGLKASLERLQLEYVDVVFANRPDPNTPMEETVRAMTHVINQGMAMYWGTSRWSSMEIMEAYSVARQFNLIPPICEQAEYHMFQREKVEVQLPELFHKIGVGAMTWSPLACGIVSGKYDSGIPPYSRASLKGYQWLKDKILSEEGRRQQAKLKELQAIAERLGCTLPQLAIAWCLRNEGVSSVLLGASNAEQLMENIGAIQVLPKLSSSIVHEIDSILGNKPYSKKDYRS
# [6] = target: Voltage-gated potassium channel subunit beta-2 (Rattus norvegicus) (UniProt P62483); test: KvBeta positive modulators, primary screen, biochemical, NADPH fluorescence (AID 623;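 active means NADPH fluorescence slope more negative than the mean of all samples by about 3 SD, 99.7% confidence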;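 further: fluorescence intensity change per second fitted from 20 to 320 s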); settings: Recombinant KvBeta, NADPH fluorescence decrease slope, 10 min; at 10 µM; stronger effect = lower value
# [7] = target: Muscarinic acetylcholine receptor M4 (Homo sapiens) (UniProt P08173); test: compounds altering M4/GIRK thallium flux, either direction, primary screen, M4 allosteric agonist project, cell-based, HEK293 M4/GIRK, BTC-AM (AID 625;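 active means fluorescence slope after compound addition differing from the mean of all tested samples at 99.7% confidence, mostly higher but some lower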;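 further: thallium influx through GIRK channels coupled to M4 in HEK293 cells with BTC-AM dye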); settings: at 10 µM, actives lie on both sides
# Sequence of Muscarinic acetylcholine receptor M4 (Homo sapiens) (P08173 whole entry, looked up): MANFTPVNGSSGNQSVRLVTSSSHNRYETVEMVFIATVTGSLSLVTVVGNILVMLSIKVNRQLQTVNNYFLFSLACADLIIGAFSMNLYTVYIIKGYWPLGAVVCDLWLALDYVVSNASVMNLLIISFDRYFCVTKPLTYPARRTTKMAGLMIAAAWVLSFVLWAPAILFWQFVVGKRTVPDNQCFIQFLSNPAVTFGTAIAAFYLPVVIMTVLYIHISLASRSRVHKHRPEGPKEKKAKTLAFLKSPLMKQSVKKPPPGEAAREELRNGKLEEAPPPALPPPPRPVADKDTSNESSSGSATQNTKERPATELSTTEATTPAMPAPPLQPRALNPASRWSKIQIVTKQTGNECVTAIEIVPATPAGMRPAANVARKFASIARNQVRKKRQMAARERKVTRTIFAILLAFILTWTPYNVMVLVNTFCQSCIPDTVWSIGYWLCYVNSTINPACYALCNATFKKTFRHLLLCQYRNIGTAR
# In short: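 System: HEK293 cells with M4 receptor and GIRK channels | Incubation: Cells overnight at 37 °C, BTC-AM loading 1 h, reads 2 min total | Technique: Kinetic BTC-AM fluorescence sampled at 1 Hz, 10 s pre-addition baseline | Measure: Post-addition slope, 15–24 s, of baseline-normalized fluorescence | Control set: Carbachol positive, DMSO negative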
# [8] = inhibitors of larval lipid processing in zebrafish, primary screen, whole organism, PED6 fluorescence, gall bladder and intestine (AID 686;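 active means a full or partial loss of lipid-probe fluorescence in the fish gall bladder, intestine or both, judged by eye; inactive means no fluorescence loss, or compound toxic to the fish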;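 further: larvae 5 to 7 days old with five fish per well; signal comes from phospholipase A2 cleavage of quenched PED6 carried via bile; overnight exposure to compound and PED6 before scoring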); settings: Zebrafish larvae PED6 lipid processing, fluorescence scoring; screened at 20 µM (by protocol)
# In short: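 Test system – live zebrafish larvae aged 5-7 days, whole organism · Buffer or medium – E3 fish medium · Reagent – quenched phospholipase substrate PED6, 100 nM final, ingested by larvae · Doses – 20 µM single dose · Incubation – overnight compound and PED6 incubation · Technique – visual fluorescence microscopy scoring of gall bladder, gut · Read-out basis – visual per-well fluorescence inhibition score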
# [9] = inhibitors of Chlamydomonas gravitaxis, primary screen, whole organism, Chlamydomonas reinhardtii, WT vs cilia-less mutant, absorbance, 96-well (AID 463189;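 active means inhibition at or above 50% relative to wild type and mutant plate controls; inactive means inhibition below 50%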;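 further: 0% = wild type cc124 cells in DMSO and 100% = ciliumless bld1 mutant cells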); settings: OD600 absorbance, 2 days, at 10 µM, stronger effect = higher value
# [10] = measured here: cell density z-score
# [11] = measured here: nuclear c-Myc green intensity z-score
# [12] = measured here: nuclear pErk red intensity z-score, stronger effect = higher value
SMILES,cell count [1],inhibition [1],inhibition [2],nuclei count [2] [%],"z-score [3, 10]","z-score [3, 11]","z-score [3, 12]",inhibition [4],fluorescence slope [5],NADPH fluorescence slope [6],fluorescence slope [7],outcome [8],inhibition [9]
CCC(=O)NC1(C(F)(F)F)C(=O)Nc2c1c(=O)[nH]c(=O)n2Cc1ccco1 (configuration not stated),652,-2.8% (inactive),-96.3% (inactive),167,-1.08,0.161,0.694,1.04% (inactive),-0.497 (inactive),-8.6e-05 (inactive),0.00505 (inactive),inactive,9.21% (inactive)
CC(C)COC(=O)CCNc1n[nH]c(=O)[nH]c1=O,622,-4.8% (inactive),-26.4% (inactive),174,0.623,-0.835,-0.389,-11.5% (inactive),-0.505 (inactive),-4.2e-05 (inactive),0.00627 (inactive),inactive,-4.85% (inactive)
O=C(CC(c1ccco1)S(=O)(=O)c1ccccc1)c1ccc(F)cc1 (configuration not stated),585,-2% (inactive),-105% (inactive),138,-0.324,0.355,1.32,-14.6% (inactive),-0.413 (inactive),-0.000113 (inactive),0.00466 (inactive),inactive,28.8% (inactive)
Cc1c(O)c(CN2CCCC2)cc2c1oc(=O)c1ccccc12,602,3.3% (inactive),92.9% (active),77.2,0.99,0.189,-0.00827,-8.95% (inactive),-0.44 (inactive),-2.9e-05 (inactive),0.00331 (inactive),inactive,17.4% (inactive)
CC(NC(=O)Nc1ccc(O)cc1)(C(F)(F)F)C(F)(F)F,709,-15.9% (inactive),-16.4% (inactive),151,-0.386,1.06,0.803,-3.95% (inactive),-0.461 (inactive),-4.3e-05 (inactive),0.00553 (inactive),inactive,0.534% (inactive)
CC1(C)Cc2nc3sc4c(N(CCO)CCO)ncnc4c3cc2CO1,383,-7.2% (inactive),7.7% (inactive),82.1,-1.35,0.534,1.17,-4.59% (inactive),-0.474 (inactive),-1.1e-05 (inactive),0.00508 (inactive),inactive,36.1% (inactive)
Cc1cccc(NC(=O)c2cc(N3CCOCC3)nc3ccccc23)c1,620,-13.1% (inactive),-446% (inactive),148,-1.06,1.5,2.96,-11.5% (inactive),-0.438 (inactive),-7.5e-05 (inactive),0.00519 (inactive),inactive,-4.1% (inactive)
COC(=O)C(NC(=O)c1ccc(F)cc1)(Nc1nc(C)cs1)C(F)(F)F (configuration not stated),695,-6.3% (inactive),-18.4% (inactive),151,-0.266,-0.66,0.98,-3.95% (inactive),-0.444 (inactive),-4.6e-05 (inactive),0.00339 (inactive),inactive,7.8% (inactive)
COc1ccc(N2CC(=O)N(c3ccc(OC)c(OC)c3)CC2=O)cc1OC,400,-5.7% (inactive),-94.2% (inactive),142,-0.173,-2.28,1.66,3.42% (inactive),-0.477 (inactive),-5.2e-05 (inactive),0.00438 (inactive),inactive,18.5% (inactive)
CCOc1ccc2nc(NC(NC(=O)CC)(C(=O)OC)C(F)(F)F)sc2c1 (configuration not stated),362,-7% (inactive),-214% (inactive),195,-0.714,0.587,0.266,3.42% (inactive),-0.424 (inactive),-8.8e-05 (inactive),0.00487 (inactive),inactive,-2.07% (inactive)
CCOC(=O)C1CCCN(c2nc3ccccc3nc2C(C#N)C(=O)OC(C)COC)C1 (configuration not stated),683,-5.4% (inactive),-63% (inactive),204,-1,0.049,0.811,-5.81% (inactive),-0.495 (inactive),-0.000103 (inactive),0.00181 (inactive),inactive,23.6% (inactive)
Clc1ccccc1CN(Cc1ccccc1)c1ncnc2nc[nH]c12,523,7.2% (inactive),5.3% (inactive),93,-3.05,1.38,0.29,1.63% (inactive),-0.481 (inactive),-4.9e-05 (inactive),0.00447 (inactive),inactive,38.7% (inactive)
CCCCOc1ccc(C(=O)N2CCCC2C(=O)O)cc1 (configuration not stated),675,2.7% (inactive),22.4% (inactive),146,0.371,0.251,0.422,-13.3% (inactive),-0.458 (inactive),-4.7e-05 (inactive),0.00494 (inactive),inactive,7.22% (inactive)
CC(C(=O)N(C)C)N(C#N)c1nc(N(C)C)nc(N(C)C)n1 (configuration not stated),606,7.4% (inactive),7.8% (inactive),80.9,-1.86,1.62,0.8,7.21% (inactive),-0.506 (inactive),-5.1e-05 (inactive),0.00543 (inactive),inactive,26.6% (inactive)
